Results reported in ChEMBL document CHEMBL1154208, “Antispasmodic effects and structure-activity relationships of labdane diterpenoids from Marrubium globosum ssp. libanoticum” (2009).
Active and inactive are the calls of the source. No cut-off for these calls is given here.

The molecules below were run on Ileum (assay: Antispasmodic activity in mouse distal ileum assessed as inhibition of acetylcholine-induced contractions after 20 mins). Conditions: not given.
Type: functional, tissue-based
How it was run: (§1)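 Isolated mouse ileum segments. Contractions evoked by acetylcholine (10^-6 M) at 20 min intervals; after at least three stable control contractions, responses repeated with noncumulative increasing compound concentrations added 20 min before the stimulus, after tissue washing. Mean ± SEM of 6-8 experiments; concentration-response curves fitted by nonlinear regression.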
With CCO[C@@H]1O[C@@H]2O[C@]3(CC[C@]2(O)[C@H]1O)[C@H](C)C[C@H]1OC(=O)[C@@]2(C)CCC[C@@]3(C)[C@@H]12 (relative stereo) the inhibition was “Dose-dependent effect”.

The molecules below were run on Ileum (assay: Antispasmodic activity in mouse distal ileum assessed as inhibition of acetylcholine-induced contractions at 100 ug/ml after 20 mins). Conditions: not given.
Type: functional
How it was run: as §1
With C[C@@H]1C[C@H]2OC(=O)[C@@]3(C)CCC[C@@](C)([C@@H]23)[C@@]12CC[C@]1(CO[C@H](O)C1)O2 the inhibition was “Active”. With C[C@@H]1C[C@H]2OC(=O)[C@@]3(C)CCC[C@@](C)([C@@H]23)[C@@]12CC[C@@]1(CO[C@@H](O)C1)O2 the inhibition was “inactive”. For C[C@@H]1C[C@H]2OC(=O)[C@@]3(C)CCC[C@@](C)([C@@H]23)[C@@]12CC[C@]1(COC(=O)C1)O2, the inhibition was “Active”. For C[C@@H]1C[C@H]2OC(=O)[C@@]3(C)CCC[C@@](C)([C@@H]23)[C@@]12CC[C@@]1(CO[C@H](O)C1)O2, the inhibition was “inactive”. In the case of C[C@@H]1C[C@@H](O)[C@H]2C(C)(C)CCC[C@]2(C)[C@@]1(O)CCC1=CC(=O)OC1, the inhibition is reported as “inactive”. With C[C@@H]1C[C@H]2OC(=O)[C@@]3(C)CCC[C@@](C)([C@@H]23)[C@@]12CC[C@@]1(COC(=O)C1)O2 the inhibition was “Active”. With C[C@@H]1C[C@H]2OC(=O)[C@@]3(C)CCC[C@@](C)([C@@H]23)[C@@]1(O)CCCC(=O)O the inhibition was “Active”. In the case of C[C@@H]1C[C@H]2OC(=O)[C@@]3(C)CCC[C@@](C)([C@@H]23)[C@@]12CC[C@]1(CO[C@@H](O)C1)O2, the inhibition is reported as “Active”. C[C@@H]1C[C@H]2OC(=O)[C@@]3(C)CCC[C@@](C)([C@@H]23)[C@@]1(O)CCC1=CC(=O)OC1 was tested, and the inhibition was “inactive”.

Same assay, conditions: read-out: INH
Work on C[C@@H]1C[C@H]2OC(=O)[C@@]3(C)CCC[C@@](C)([C@@H]23)[C@@]12CCC(=O)O2 yielded an inhibition at 100 µg/mL of under 50%. With C[C@@H]1C[C@H]2OC(=O)[C@@]3(C)CCC[C@@](C)([C@@H]23)[C@@]12CCCC(=O)O2 [MARRULACTONE] the inhibition at 100 µg/mL was under 50%.
